# Assay outcomes (PubChem BioAssay)
# Yeast growth tox = Inhibits yeast growth, turbidity readout. growth inhibition, % at 25 µM (by protocol). S. cerevisiae wild-type growth, A595 turbidity, 16 h. 0.3% of 30,000 active. AID 685;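 active = mutant and wild-type yeast strains alike exhibit over 30% growth inhibition; inconclusive = a strain exceeds 50% while the second remains under 30%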;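 note: 0% = untreated cell controls and 100% = YPD media blanks without cells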
#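 system = S. cerevisiae wild-type or eIF2Bepsilon-R284H mutant strain | buffer or medium = YPD medium | dosing = one dose, 25 µM compound, 0.2% DMSO | schedule = 16 h at 30 °C | measured by = A595 turbidity | evaluation = growth inhibition (%) versus cell controls and blanks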
# eIF2B yeast act = modulators of yeast eIF2B activity; S. cerevisiae eIF2B-epsilon R284H, GCN4-lacZ luminescence; inhibition, % at 25 µM (by protocol); 0.91% of 27,000 active;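 active = mutant luminescence inhibited past about 50% while wild type luminescence and mutant growth stay under set limits, limit read from the data; inconclusive = mutant versus wild type luminescence inhibition gap past a set limit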
#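 System: Yeast eIF2B-epsilon R284H mutant carrying GCN4–beta-galactosidase fusion | Read-out basis: Percent inhibition, luminescence and growth | Compound: 25 µM single dose | Times: 16 h at 30 °C exposure | Measured by: Luminescence and A595 | Buffer or medium: YPD medium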
# * = called active by the depositor; ? = inconclusive; nt = no result given. A selection: hits, their analogues and other compounds. The true share with any hit is near 1%.
SMILES,Yeast growth tox,eIF2B yeast act
CC(=O)Nc1ccc(C(=O)NC2CCCC2)cc1,-23,51*
CCOC(=O)N1CCN(C(=O)COc2cc(=O)n(CC)c3ccccc23)CC1,5,68*
Cc1ccc(C)c(N(C)S(=O)(=O)c2cccc3nsnc23)c1,0,3
CN(C)c1nc(N(C)C)nc(N(C#N)CCOc2ccccc2)n1,nt,50*
CCn1c(SCc2cccc(C)c2)nnc1-c1ccc(C)cc1,4,16
O=C(Cc1ccccc1)N(c1ccc(F)cc1)C1C=CS(=O)(=O)C1 (configuration not stated),7,56*
COc1ccc(-c2cc(-c3ccccc3O)[nH]n2)cc1OC,5,17
Cc1ccc(O)c(-c2cc(-c3ccccc3F)[nH]n2)c1,-5,nt
COc1cccc(Oc2cn[nH]c2-c2ccc(OC)cc2O)c1,-9,66*
O=C1CC(C(=O)N2CCOCC2)C2(CCCCC2)O1 (configuration not stated),20,nt
CC1(C)NC(=O)N(CCOCCOc2cccc(Oc3ccccc3)c2)C1=O,2,13
CCc1ccc(NC(=O)CCn2ccnc2C)cc1,-12,nt
c1ccc(N(c2ccccc2)c2nc(-n3ccnc3)nc(-n3ccnc3)n2)cc1,101*,95
COc1ccc(C2Oc3ccccc3N2C(C)=O)cc1 (configuration not stated),-34,0
CCCOC(=O)c1ccc(Oc2cn[nH]c2-c2ccc(OC)cc2O)cc1,60*,29
O=C(COc1cccc2ccccc12)Nc1nc2ccccc2[nH]1,30*,nt
O=C(c1cccs1)N1CCC(c2ccccc2)C1 (configuration not stated),18,71*
CCCCCCn1ccc(=N)cc1,-8,-17
Clc1ccc2nc(N3CCCCC3)[nH]c2c1,14,37
COc1ccc(C2=CC(c3sccc3C)n3nnnc3N2)cc1 (configuration not stated),14,56*
N#Cc1cc2c(nc1SCC(=O)Nc1sc3c(c1C#N)CCC3)CCCCCC2,18,nt
CCN(CC)c1ccc(C2NCC(c3ccc([N+](=O)[O-])cc3)O2)cc1 (configuration not stated),nt,-2
COCCn1c(=O)c2cc3c(=O)n(CCOC)c(=O)c3cc2c1=O,30,nt
COc1ccc(-n2nc(C(=O)Nc3ccc4c(c3)OCO4)c3ccccc3c2=O)c(OC)c1,-33,-17
CCc1c(C)nc2cc(-c3cc(OC)cc(OC)c3)nn2c1N1CCN(CCN2CCOCC2)CC1,-2,nt
SMILES,Yeast growth tox,eIF2B yeast act
COc1ccccc1NC(=O)CSc1nc(O)cc(=O)n1C,-21,53*
CCNC(=O)CC1C(=O)N(c2ccccc2)C(=O)N1CCc1ccc(OC)cc1 (configuration not stated),5,14
CC1=C(C#N)C(Nc2ccc(C)cn2)(C(F)(F)F)C(=O)N1 (configuration not stated),12,17
Cc1c(C(=O)N2CCN(c3ccccc3F)CC2)sc2nc(-c3ccccc3)cn12,11,60*
C=CCNc1nnc(SC2CC(=O)N(c3ccc(OCCC)cc3)C2=O)s1 (configuration not stated),60*,2
Cn1cccc1C1Nc2ccccc2NC2=C1C(=O)CC(C)(C)C2 (configuration not stated),22,5
CC1CCCN(C(=O)COC(=O)c2ccc[nH]c2=O)C1 (configuration not stated),-8,-34
CCOc1ccc(-c2[nH]ncc2Oc2ccccc2OC)c(O)c1,32,8
Cc1cc(NCc2ccc(F)cc2Cl)n2nnnc2n1,16,64*
CCCC(=O)NCCc1ccc(S(N)(=O)=O)cc1,3,11
Nn1c(CSc2nc3ccccc3o2)nnc1CSc1nc2ccccc2o1,-20,61*
O=S(=O)(NCc1ccco1)c1ccc(S(=O)(=O)N2CCCCC2)cc1,18,17
COc1ccc(C2C=C(c3ccc(Cl)cc3)Nc3nc(NC(C)=O)nn32)cc1 (configuration not stated),19,1
O=C(c1cccs1)N1CCCC1,0,5
CC(C)(C)SCCNC(=O)c1ccc(Cl)c(S(=O)(=O)N2CCOCC2)c1,0,52*
COCCCNC(=O)C1CCCN(S(=O)(=O)c2ccc(C)cc2)C1 (configuration not stated),5,-6
COc1ccccc1CC(=O)N1CCCC1,-7,nt
O=C(COC(=O)c1cnccn1)c1ccc2c(c1)CCCC2,27,-17
O=C(CCCN1C(=O)c2cccc3cccc(c23)C1=O)N1CCc2ccccc2C1,9,nt
Cc1ccc2c(CN3CCN(Cc4ccc5c(c4)OCO5)CC3)cc(=O)oc2c1C,4,15
CCCc1cc(=O)[nH]c(SCC(=O)c2cc(C)n(C(C)COC)c2C)n1 (configuration not stated),14,57*
Clc1cccc(-c2nn3c(COc4ccccc4)nnc3s2)c1,3,56*
COC(=O)c1cn(C(=O)c2cccs2)c2ccccc12,-6,12
Cc1nc(C)c(C(=O)C2=C(O)C(=O)N(CCCn3ccnc3)C2c2ccc(Cl)cc2)s1 (configuration not stated),13,19
CCOc1ccc(C(C)NC(=O)Nc2ccccc2C(=O)OC)cc1 (configuration not stated),10,nt
SMILES,Yeast growth tox,eIF2B yeast act
O=C1CN(C(=O)CCCc2c[nH]c3ccccc23)c2ccccc2N1,8,23
N/C(=N\OS(=O)(=O)c1ccc(Br)cc1)c1ccncc1,4,-5
CCCCOc1ccccc1NC(=O)CC1SC(=NCC)N(CC)C1=O (configuration not stated),12,17
Fc1cccc(Nc2cc(-n3cccn3)ncn2)c1,-6,19
Cc1cccc(-c2nnc(SCC#N)n2Cc2ccccc2)c1,-15,64*
c1ccc(CN2CCN(c3nc(N4CCOCC4)c4ccccc4n3)CC2)cc1,8,7
CCC(=O)Nc1ccc(NC(=O)c2cc3ccccc3o2)cc1,18,19
COc1cccc(OC)c1OCCOc1ccccc1OC(C)C,30,11
C=CCOC(=O)C1=C(C)Nc2ncnn2C1c1cccs1 (configuration not stated),29,23
C=CCc1cccc(CNc2nc3ccccc3n2C(C)C)c1O,15,63*
O=C(c1c[nH]c2ccc(S(=O)(=O)N3CCOCC3)cc2c1=O)N1CCCC1,1,60*
CCN(CC)S(=O)(=O)c1cccc(C(=O)N[C@H](C(=O)OCC(=O)NC(=O)NC)C(C)C)c1,-2,16
O=C(c1ccc2c(c1)OCO2)N1CCN(c2ccc(F)cc2)CC1,4,5
Cn1cc(-c2nnc(-c3ccccc3)o2)c2ccccc21,2,10
COCCCNC(=O)CSC1=Nc2ccccc2C2=NC(CC(=O)NCc3ccccc3)C(=O)N12 (configuration not stated),4,38
